Laboratory results reported in ChEMBL document CHEMBL4665897, “α-Linolenic Acid-Valproic Acid Conjugates: Toward Single-Molecule Polypharmacology for Multiple Sclerosis” (ACS Med Chem Lett, 2020).
Active and inactive are the calls of the source. The calls are words filed in the database; no cut-off is given here.

Tests used:
[1] = test system: Cerebellar granule neurone; experiment: Neuroprotective activity against glutamate/glycine-induced excitotoxicity in rat primary Cerebellar granule neurone at 25 uM preincubated for 6 hrs measured after 24 hrs by MTT assay; type: functional, tissue-based
Method in brief: (§1)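 Primary rat cerebellar granule neurons at 8 DIV pretreated 6 h with compound (5, 10, 25 μM), then 100 μM glutamate/10 μM glycine added for a further 24 h with compound present. Viability was read by MTT, expressed as % of control. Values are mean SE of at least four experiments, each in triplicate.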

Olineu [2] = experiment: Induction in mouse Oli-neu cell differentiation to oligodendrocytes assessed as increase in CNPase expression at 5 uM after 72 hrs by Western blot analysis; type: functional
Method in brief: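 Oli-Neu cells exposed to 5 μM compound; Olig2 was assessed at 48 h and CNPase at 72 h. Values are % of control, mean SE of at least three experiments, one-way ANOVA with Bonferroni.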

Olineu [3] = experiment: Induction in mouse Oli-neu cell differentiation to oligodendrocytes assessed as increase in filament length at 5 uM after 48 hrs; type: functional
Method in brief: (§2)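 Oli-Neu cells (immortalized mouse oligodendrocyte precursors) exposed to 5 μM compound for 48 h. Proliferation was scored by cell counting and differentiation by filament length. Values are % of control, mean SE of at least three experiments, one-way ANOVA with Bonferroni.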

[4] = test system: Cerebellar granule neurone; experiment: Neuroprotective activity against glutamate/glycine-induced excitotoxicity in rat primary Cerebellar granule neurone at 10 uM preincubated for 6 hrs measured after 24 hrs by MTT assay; type: functional, tissue-based; method in brief: as §1
[5] = test system: Cerebellar granule neurone; experiment: Neuroprotective activity against glutamate/glycine-induced excitotoxicity in rat primary Cerebellar granule neurone at 5 uM preincubated for 6 hrs measured after 24 hrs by MTT assay; type: functional, tissue-based; method in brief: as §1
Olineu [6] = experiment: Induction in mouse Oli-neu cell differentiation to oligodendrocytes assessed as decrease in cell number at 5 uM after 48 hrs; type: functional; method in brief: as §2
[7] = biological target: T1, Histone deacetylase (Homo sapiens) (UniProt Q13547+O15379+Q9UBN7+Q92769+Q9UQL6+Q8WUI4+Q9BY41+Q96DB2+P56524+Q9UKV0+Q969S8); experiment: Inhibition of HDAC in human medulloblastoma (DAOY) cells assessed as increase in acetylated histone levels at […] after 48 hrs by densitometric analysis
[8] = biological target: T1, Histone deacetylase (Homo sapiens); experiment: Inhibition of HDAC in human medulloblastoma (DAOY) cells assessed as increase in acetylated histone levels at 0.5 mM after 48 hrs by densitometric analysis
Method in brief: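 HDAC inhibition in human DAOY medulloblastoma cells was read as acetylated histone H3 by immunoblot densitometry. […] Values are mean SD of three independent experiments, Newman–Keuls after ANOVA versus vehicle.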

Olineu [9] = experiment: Induction in mouse Oli-neu cell differentiation to oligodendrocytes assessed as decrease in Olig2 expression at 5 uM after 48 hrs by Western blot analysis
N9 (Mus musculus) [10] = experiment: Immunomodulatory activity in LPS treated mouse N9 microglial cells assessed as reduction in nitrite level at 0.5 uM preincubated for 6 hrs by Griess reagent assay; settings: time 24.0 hrs
N9 (Mus musculus) [11] = experiment: Immunomodulatory activity in LPS treated mouse N9 microglial cells assessed as shift in M1 neurotoxic phenotype to M2 neuroprotective by measuring TREM2 expression level at 0.5 uM preincubated for 6 hrs by western blot analysis
N9 (Mus musculus) [12] = experiment: Immunomodulatory activity in LPS treated mouse N9 microglial cells assessed as shift in M1 neurotoxic phenotype to M2 neuroprotective by measuring decrease in iNOS expression level at 0.5 uM preincubated for 6 hrs by western blot analysis

Compound	Activity [1]	Activity (Olineu [2])	Activity (Olineu [3])	Activity [4]	Activity [5]	Activity (Olineu [6])	inhibition [7]	inhibition [8]	Activity (Olineu [9])	inhibition (N9 (Mus musculus) [10])	inhibition (N9 (Mus musculus) [11])	inhibition (N9 (Mus musculus) [12])
CC/C=C\C/C=C\C/C=C\CCCCCCCC(=O)O	inactive	–	–	–	–	–	–	–	–	–	–	–
CC/C=C\C/C=C\C/C=C\CCCCCCCC(=O)NCCNC(=O)C(CCC)CCC	inactive	Active	Active	Active	Active	Active	Active	Active	Active	Active	inactive	Active
CC/C=C\C/C=C\C/C=C\CCCCCCCC(=O)NCCOC(=O)C(CCC)CCC	inactive	–	Active	Active	Active	Active	Active	Active	Active	Active	inactive	Active
CCCC(CCC)C(=O)O	inactive	Active	–	inactive	inactive	Active	Active	–	–	–	–	–
